The results in this text go back to ChEMBL document CHEMBL3045352, “Papyracillic acid, a phytotoxic 1,6-dioxaspiro[4,4]nonene produced by Ascochyta agropyrina Var. nana, a potential mycoherbicide for Elytrigia repens biocontrol” (J Agric Food Chem, 2009).

Type in all cases: functional, organism-based
The subject of assay [1] is Cirsium arvense. The assay is described as follows: Mycoherbicidal activity against Cirsium arvense (Canada thistle) assessed as decrease in length of necrotic lesions at 1 mg/ml by leaf-disk puncture assay. A digest of the protocol:
(§1)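 Leaf disk-puncture bioassay on leaves of host and nonhost plants. Compound was applied at 1 mg/mL, and necrosis was read 3 days post-application. Each bioassay was run twice with at least three replicates. Error bars are standard error, and means were compared by Fisher's LSD.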

In assay [2] the test system is Candida tropicalis. The assay is described as follows: Antimicrobial activity against Candida tropicalis assessed as growth inhibition at 50 ug/disk. The gist of the method:
(§2)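 Paper-disk assay against C. tropicalis, X. campestris and B. subtilis. Standard testing used 50 μg per disk. For concentration dependence, doses ran from 1.5 to 100 μg/disk. Each bioassay was run twice with at least three replicates. Means were compared by Fisher's LSD.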

Assay [3] concerns Bacillus subtilis. The assay is described as follows: Antimicrobial activity against Bacillus subtilis assessed as zone of lysis at 50 ug/disk. The gist of the method:
as §2

Assay [4] deals with Elymus repens. The assay is described as follows: Mycoherbicidal activity against Elymus repens (couch grass) assessed as decrease in length of necrotic lesions at 1 mg/ml by leaf-disk puncture assay. The gist of the method:
as §1

For assay [5], the system named is Xanthomonas campestris. Kind of assay: Antimicrobial activity against Xanthomonas campestris assessed as zone of lysis at 50 ug/disk. A digest of the protocol: as §2
In the next assay the test system is Sonchus arvensis. Kind of assay: Mycoherbicidal activity against Sonchus arvensis (field sow-thistle) assessed as decrease in length of necrotic lesions at 1 mg/ml by leaf-disk puncture assay. The gist of the method:
as §1

The test system of the next assay is Rosa pendulina. The assay is described as follows: Mycoherbicidal activity against Rosa pendulina assessed as decrease in length of necrotic lesions at 1 mg/ml by leaf-disk puncture assay. A digest of the protocol: as §1
The subject of another assay is Trifolium pratense. The assay is described as follows: Mycoherbicidal activity against Trifolium pratense (red clover) assessed as decrease in length of necrotic lesions at 1 mg/ml by leaf-disk puncture assay. A digest of the protocol: as §1
Assay [6] has as its system Cirsium arvense. Kind of assay: Mycoherbicidal activity against Cirsium arvense (Canada thistle) assessed as decrease in length of necrotic lesions at 0.5 mg/ml by leaf-disk puncture assay. A digest of the protocol: (§3)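 Dose-response leaf disk-puncture on E. repens and C. arvense leaves. Concentrations ran from 0.06 to 2 mg/mL (0.6-20 μg/disk), and necrotic symptoms were scored 2 days post-application. Each bioassay was run twice with at least three replicates. Means were compared by Fisher's LSD.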

The next assay has as its system Chenopodium album. Kind of assay: Mycoherbicidal activity against Chenopodium album assessed as decrease in length of necrotic lesions at 1 mg/ml by leaf-disk puncture assay. The gist of the method: as §1
Another assay deals with Cannabis sativa. Kind of assay: Mycoherbicidal activity against Cannabis sativa (hemp) assessed as decrease in length of necrotic lesions at 1 mg/ml by leaf disk puncture assay. A digest of the protocol: as §1
A further assay has as its system Taraxacum officinale. The assay is described as follows: Mycoherbicidal activity against Taraxacum officinale (dandelion) assessed as decrease in length of necrotic lesions at 1 mg/ml by leaf-disk puncture assay. The gist of the method:
as §1

For the next assay, the system named is Rumex confertus. The assay is described as follows: Mycoherbicidal activity against Rumex confertus (Asian dock) assessed as decrease in length of necrotic lesions at 1 mg/ml by leaf-disk puncture assay. The gist of the method: as §1
The subject of assay [7] is Bacillus subtilis. The assay is described as follows: Antimicrobial activity against Bacillus subtilis assessed as zone of lysis at 6.25 ug/disk. A digest of the protocol:
as §2

A further assay deals with Hordeum vulgare. The assay is described as follows: Mycoherbicidal activity against Hordeum vulgare (barley) assessed as decrease in length of necrotic lesions at 1 mg/ml by leaf-disk puncture assay. A digest of the protocol:
as §1

In assay [8] the test system is Candida tropicalis. Kind of assay: Antimicrobial activity against Candida tropicalis assessed as growth inhibition at 6.25 ug/disk. The gist of the method:
as §2

Another assay relates to Phleum pratense. Kind of assay: Mycoherbicidal activity against Phleum pratense (timothy grass) assessed as decrease in length of necrotic lesions at 1 mg/ml by leaf-disk puncture assay. The gist of the method: as §1
In assay [9] the test system is Elymus repens. Kind of assay: Mycoherbicidal activity against Elymus repens (couch grass) assessed as decrease in length of necrotic lesions at 0.5 mg/ml by leaf-disk puncture assay. A digest of the protocol:
as §3

Assay [10] has as its system Xanthomonas campestris. The assay is described as follows: Antimicrobial activity against Xanthomonas campestris assessed as zone of lysis at 6.25 ug/disk. A digest of the protocol: as §2

The structures appear in SMILES notation. Calls of active or inactive are those of the source. The rule behind the calls is not given here.

On to `C=C1[C@H](C)[C@](C)(OC)O[C@]12OC(=O)C=C2OC`, for which the outcome in the assay on Cirsium arvense [1], in the assay on Bacillus subtilis [3], in the assay with Elymus repens [4] and in the assay on Xanthomonas campestris [5] was Active. In addition, the “growth inhibition (GI)” value with Candida tropicalis [2] is “Active”.
As for `C=C(C(C)C(C)=O)C1(OC(C)=O)OC(=O)C=C1OC` (stereo unspecified), the outcome in the assay with Cirsium arvense [1], in the assay on Bacillus subtilis [3], in the assay on Elymus repens [4] and with Xanthomonas campestris [5] was Active.
For the compound `COC1=CC(=O)O/C1=C(\COC(C)=O)C(C)C(C)=O` (stereo unspecified), the result in the assay with Cirsium arvense [1] and with Elymus repens [4] was Active.
With `C=C(C(=O)/C(=C\C(=O)OC)OC)C(C)C(C)=O` (stereo unspecified), the result in the assay on Cirsium arvense [1] was Active.
Regarding `C=C1[C@H](C)[C@](C)(O)O[C@]12OC(=O)C=C2OC`, the outcome in the assay with Cirsium arvense [1], with Sonchus arvensis, in the assay on Rosa pendulina, in the assay on Trifolium pratense, with Elymus repens [4] and in the assay with Cirsium arvense [6] was Active. Besides, the outcome in the assay with Chenopodium album, in the assay on Taraxacum officinale, with Rumex confertus, with Bacillus subtilis [7], in the assay with Hordeum vulgare and in the assay on Phleum pratense was Active. Further, the result in the assay with Elymus repens [9] and in the assay on Xanthomonas campestris [10] was Active. Also, in the assay with Cannabis sativa, the result was inactive. For the same compound, in the assay with Candida tropicalis [8], the “growth inhibition (GI)” value was “Active”.
With `COC1=CC(=O)O/C1=C(/COC(C)=O)C(C)C(C)=O` (stereo unspecified), the outcome with Bacillus subtilis [3], in the assay on Elymus repens [4] and with Xanthomonas campestris [5] was Active.
